# This is a sample that favours compounds with a hit; in the whole collection about 3.8% have one here.
# hERG rescue – hERG (human) protection from proarrhythmic block; CHO-hERG, FluxOR thallium flux, dofetilide IC70 present; activation (rescue from dofetilide block), less the hit threshold, % at 10 µM; actives 0.51% (n = 310,000);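 active = activation above the mean of controls blocked by dofetilide plus 5 SD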;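 also: thallium influx through hERG after potassium depolarization seen as dye fluorescence rise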
# KCNQ1 pot – potentiators or activators of human KCNQ1 potassium channel | actives 0.35% (n = 310,000) | CHO-K1 KCNQ1, thallium flux FluxOR fluorescence; stronger effect = higher value | AID 2648 | P51787 | B-score at 10 µM;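 active = fluorescence ratio B-score, a plate-corrected score, at least three library SD, with initial intensity B-score within 5 SD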
#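 assay system = CHO-K1 cells stably expressing KCNQ1 | medium = assay buffer, equal DMSO in all wells | timing = 37 °C overnight plating, 90-min dark dye load, 20-min compound pretreatment | measured by = kinetic FluxOR thallium fluorescence, 10-s 1-Hz baseline, 110-s post-stimulus read | measure = fluorescence change relative to baseline, converted to B score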
# KCNK9 block – blocks the human KCNK9 two-pore domain potassium channel. Q9NPC2. HEK293 KCNK9, FluxOR thallium flux fluorescence; stronger effect = lower value. B-score at 10 µM. actives 1.2% (n = 310,000). AID 488922;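 active = ratio B-score over 3 SD below the library mean, with starting fluorescence within 5 SD of its mean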;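 also: negative B-score means less thallium flux so channel inhibition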
# Target sequence (Q9NPC2 whole entry, looked up, the tested form may be a part): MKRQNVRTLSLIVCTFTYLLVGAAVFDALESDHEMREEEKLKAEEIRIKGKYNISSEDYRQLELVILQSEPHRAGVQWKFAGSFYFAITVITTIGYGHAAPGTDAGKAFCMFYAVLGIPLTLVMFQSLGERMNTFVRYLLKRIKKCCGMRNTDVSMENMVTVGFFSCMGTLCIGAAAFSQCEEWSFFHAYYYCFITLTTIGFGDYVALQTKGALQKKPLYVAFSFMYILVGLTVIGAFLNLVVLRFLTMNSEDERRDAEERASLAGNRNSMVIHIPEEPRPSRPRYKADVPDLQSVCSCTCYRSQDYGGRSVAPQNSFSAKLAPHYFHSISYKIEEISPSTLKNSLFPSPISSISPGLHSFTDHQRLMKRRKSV
# KCNK3 inh – human KCNK3 channel inhibition, primary screen; CHO-KCNK3 thallium flux, FluxOR fluorescence; stronger effect = lower value; B-score at 10 µM; AID 602410; actives 0.84% (n = 340,000);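 active = B-score under library mean minus 4 SD, starting fluorescence ratio at most library mean plus 5 SD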;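 also: more negative B-score means stronger inhibition of thallium flux through KCNK3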
# KCNQ1 block – human KCNQ1 channel inhibition | P51787 | CHO-K1 KCNQ1, FluxOR thallium flux fluorescence; stronger effect = higher value | B-score at 10 µM | actives 1.3% (n = 310,000) | AID 2642;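 active = compounds whose thallium flux B-score, printed positive for inhibition, exceeds three library SD while starting fluorescence stays within three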;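 also: channel opened by potassium depolarization with thallium stimulus after 20 min compound exposure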
# Kir21 inh – blocks the mouse Kir2.1 inward-rectifier potassium channel; HEK293-Kir2.1, FluxOR thallium flux fluorescence; stronger effect = lower value; B-score at 10 µM; actives 0.85% (n = 310,000);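 active = fluorescence ratio B-score at or below minus 3 SD of library scores, with starting-brightness B-score within 2 SD, cut at about -4.2 in these data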;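 also: channel flux triggered by added potassium and thallium sulfate stimulus; B-score of peak minus minimum fluorescence over baseline after thallium stimulus; more negative B-score means stronger Kir2.1 block with less thallium influx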
# KCNK3 confirm – human KCNK3 channel inhibition, confirmation assay. AID 651638. actives 99% (n = 2,400). ratio percent of control, % at 10 µM. shares compounds with KCNK3 inh. CHO-KCNK3 thallium flux, FluxOR fluorescence; 0% buffer, 100% carvedilol maximal block;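 active = ratio percent of control, averaged over triplicates, above buffer control mean plus 5 SD, cut at about 64% in these data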;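 also: ratio is the fluorescence rise from min to max over baseline after thallium stimulus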
# KCNK3 uninduced – activity in cells without induced KCNK3 expression. shares compounds with KCNK3 inh. thallium flux ratio (lower = more inhibition) at 10 µM. non-induced KCNK3 parental cells, FluxOR thallium flux; stronger effect = lower value. actives 40% (n = 2,400);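 active = thallium flux ratio, averaged over three wells, more than 5 SD below the buffer control mean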;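 also: host cells are CHO cells without KCNK3 induction; ratio is peak minus trough fluorescence over baseline then normalized to buffer controls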
# * = called active by the depositor; i = inactive; . = no result given.
SMILES,hERG rescue,KCNQ1 pot,KCNK9 block,KCNK3 inh,KCNQ1 block,Kir21 inh,KCNK3 confirm,KCNK3 uninduced
COc1ccc(C(=O)C(C)OC(=O)COc2ccccc2)cc1 (stereo not drawn),.,.,.,i,.,.,.,.
CN(C)C(CNS(=O)(=O)c1ccc(Cl)cc1F)c1ccco1 (stereo not drawn),.,.,.,i,.,.,.,.
c1ccc(-c2nc(-n3nc4ccccc4n3)nc3ccccc23)cc1,-14,i,-7.9*,-14*,i,1.3,88*,0.15*
COc1ccccc1C(=O)Nc1cccc(NC(=O)c2ccccc2OC)n1,-8,i,i,-11*,i,0.37,113*,i
CC(=O)c1cc(C(=O)Nc2ccc3ccccc3c2)c(C)o1,-4,i,i,-11*,i,2.8,53*,i
Cc1cc(NC(=O)c2cc3ccccc3o2)ccc1NC(=O)c1ccccc1,-3,i,i,-10*,i,0.74,0,i
Cc1ccccc1OCCC(=O)NNC(=O)c1ccccc1F,.,.,.,i,.,.,.,.
CCOCCCN(C(=O)c1ccco1)C(C(=O)NC1CCCC1)c1ccc(OC)cc1 (stereo not drawn),-10,i,i,i,i,-1.6,.,.
COc1ccc(S(=O)(=O)N2CC(=O)Nc3ccccc32)cc1,-10,i,i,i,i,-0.37,.,.
CCc1nc(C)cn1S(=O)(=O)c1ccc2c(c1)OCCO2,.,.,.,i,.,.,.,.
CC1=Nc2ccccc2/C1=C/c1sc(=N)n(-c2nccs2)c1O,-24,i,i,-10*,10*,-2.6,175*,0.089*
Cc1ccc(C)c(OCCNc2ccc([N+](=O)[O-])cn2)c1,-4,i,i,i,i,-0.2,.,.
CCOc1cc(/C=N/NC(=O)CN2CCOCC2)ccc1OCc1ccc(Cl)cc1,-5,i,i,-11*,i,-1.1,0,i
Cc1ccc(C)c(NC(=S)NCc2ccc3[nH]c4c(c3c2)CCCC4)c1,-7,i,i,-13*,i,0.01,120*,0.14*
Cc1cccc(NC(=O)Nc2ccc(S(N)(=O)=O)cc2)c1,-10,i,i,i,i,-2,.,.
CCOc1ccc(C2C(C#N)=C(N)SC(N)=C2C#N)cc1OCC,-7,i,i,-12*,i,0.74,108*,0.15*
Cc1ccc(-c2cc(-c3ccccc3)nc(Cl)n2)cc1,-7,i,i,-11*,i,1,130*,0.11*
O=S(=O)(NC(=NCCc1ccc(Cl)cc1)c1ccccc1Cl)c1cccs1,-17,i,i,-8.9*,i,-2.6,114*,0.16*
COc1ccc(C(=O)CC(=O)c2ccccc2)cc1,-8,i,i,i,i,-0.27,.,.
CCOC(=O)C1=C(C)N=C2SC(C(=O)OC)=CC(=O)N2C1c1cccc(OC)c1 (stereo not drawn),-5,i,i,i,i,-0.51,.,.
Cc1ccccc1OCC(=O)O/N=C(\N)c1ccncc1,-4,i,i,i,i,-0.91,.,.
CCOc1cc(/C=N/NS(=O)(=O)c2ccccc2)ccc1OS(=O)(=O)c1ccc(C)cc1,-13,i,i,-9.4*,i,-3.2,102*,i
COc1ccc(NC(=S)Nc2ccc(C)c(Cl)c2)cc1OC,-8,i,i,i,i,-3.4,.,.
Cc1ccc(C(C)C)c(OCCN)c1,-4,i,i,i,i,-0.6,.,.
Cc1ccc(/C=C2/C(=O)ON=C2c2ccccc2)o1,-11,i,i,-10*,i,-5.9*,122*,i
SMILES,hERG rescue,KCNQ1 pot,KCNK9 block,KCNK3 inh,KCNQ1 block,Kir21 inh,KCNK3 confirm,KCNK3 uninduced
CN(c1ccccc1)S(=O)(=O)c1cccc(NC(=O)C2=NNC(=O)CC2)c1,.,.,.,i,.,.,.,.
COc1ccc(C)cc1NC(=O)c1nn(C)c(C(=O)Nc2cc(C)ccc2OC)c1[N+](=O)[O-],-7,i,i,-9*,i,0.01,81*,i
CCCC(=O)NC(Nc1cc(C(F)(F)F)ccc1Cl)C(Cl)(Cl)Cl (stereo not drawn),-14,i,i,i,i,-2.3,.,.
Cn1c(-c2c(N)n(CCCc3ccccc3)c3nc4ccccc4nc23)nc2ccccc21,-19,i,i,-9.2*,i,-1.3,126*,0.15*
CCOP(=O)(OCC)c1nc(-c2cccc3ccccc23)oc1NCc1ccc(OC)cc1,-23,i,i,-11*,i,0.78,107*,0.16*
CCOc1ccccc1N1CCN(C(=S)NCc2ccc(Cl)cc2)CC1,-12,i,i,-9*,i,-0.05,119*,i
CCCN(CCC)CC(O)Cn1cc(/C=C/C(=O)c2ccccc2)c2ccccc21 (stereo not drawn),-20,i,i,i,i,-4.2,.,.
C[C@H](CO)N1C[C@H](C)[C@@H](CN(C)Cc2ccc(Cl)c(Cl)c2)Oc2c(NS(=O)(=O)c3cccs3)cccc2C1=O,.,.,.,-14*,.,.,127*,0.14*
CC(C(=O)OCC(=O)Nc1ccc(S(N)(=O)=O)cc1)N1C(=O)c2ccccc2C1=O (stereo not drawn),.,.,.,i,.,.,.,.
Cc1cc(C(=O)CSc2n[nH]c(-c3ccccc3F)n2)c(C)n1Cc1cccs1,-12,i,i,-10*,i,-3.2,92*,i
Cc1cc(C)c(S(=O)(=O)N2CCc3ccccc32)c(C)c1,-11,i,i,-13*,6*,0.01,115*,0.13*
Cn1c(SCc2ccccc2)nc2ccsc2c1=O,-11,i,i,-9.8*,i,-1.2,104*,i
O=C(Cn1nc(-c2ccccc2)nc1-c1ccccc1)OC1CCCCC1,-10,i,i,-10*,i,-0.25,104*,i
O=C(O)C(=O)/C(=C\c1ccccc1)c1ccc2ccccc2n1,-11,i,i,i,i,0.88,.,.

# Screening data: PubChem, Johns Hopkins Ion Channel Center
